Compound activity (PubChem BioAssay)
TDP2 inh = TDP2 (human) inhibition, absorbance primary screen; O95551; recombinant TDP2, T5PNP hydrolysis, p-nitrophenol absorbance 415 nm; inhibition, % at 12.8 µM; 370,000 tested, 0.34% active;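 active = inhibition above the mean of all tested compounds plus 3 SD, set per campaign, cut at about 25% in these data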;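 also: 0% = DMSO with enzyme and 100% = buffer with substrate but no TDP2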
Target sequence (O95551 whole entry, looked up): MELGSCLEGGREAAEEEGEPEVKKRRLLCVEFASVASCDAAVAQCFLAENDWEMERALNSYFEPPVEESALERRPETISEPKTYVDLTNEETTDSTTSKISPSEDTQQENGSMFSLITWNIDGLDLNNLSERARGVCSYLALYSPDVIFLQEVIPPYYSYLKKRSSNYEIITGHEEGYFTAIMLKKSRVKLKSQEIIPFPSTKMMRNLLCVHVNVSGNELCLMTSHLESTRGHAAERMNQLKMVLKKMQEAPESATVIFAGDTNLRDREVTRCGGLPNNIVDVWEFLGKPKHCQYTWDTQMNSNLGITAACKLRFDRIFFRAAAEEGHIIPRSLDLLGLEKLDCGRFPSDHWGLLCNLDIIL
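Material: recombinant human TDP2; quantity: TDP2 enzyme at 120 nM final; medium: Tris-HCl pH 7.5 with MgCl2; compound: single concentration, 12.8 µM nominal, with 1% DMSO; incubation: 2 h enzyme incubation at 37 °C; signal: epi absorbance; measure: percent inhibition; benchmarks: high control without enzyme, low control DMSO plus TDP2; repeats: singlicate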
MBD2 DNA inh = inhibitors of human MBD2 binding to methylated oligonucleotide; 370,000 tested, 0.31% active; Q9UBB5; AID 686964; TR-FRET; inhibition, % at 4.4 µM; in the data active = inhibition above about 13%
PRMT1 inh = inhibitors of human PRMT1; AID 652257; inhibition, % at 2.79 µM; 370,000 tested, 1.3% active; recombinant PRMT1, activity-based probe fluorescence polarization; Q99873;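 active = inhibition above about 21% made by adding two undisclosed values, limit read from the data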
LEDGF integ inh = blocks HIV-1 LEDGF/p75-dependent DNA integration; AID 743269; TR-FRET IN-LEDGF/p75 DNA integration, Eu/Cy5; inhibition, % at 3.7 µM; 370,000 tested, 0.64% active;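 active = inhibition above the screen-wide mean plus 3 SD, cut at about 13% in these data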;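 also: signal is the Cy5 over europium emission ratio at 671 and 618 nm; 0% = plate median of compound wells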
SIAE inh = blocks human sialic acid acetylesterase. AID 1053197. SIAE FP-Rh probe binding, fluorescence polarization. 370,000 tested, 0.69% active. inhibition, % at 9.66 µM. Q9HAT2;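 active = inhibition above a cutoff: mean of compounds within the control limits plus 3 SD of those, cut at about 17% in these data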;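 also: 0% = plate median of compound wells and 100% = probe without SIAE protein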
UHRF1 binding = blocks human UHRF1 binding to methylated DNA. Q96T88. UHRF1 binding to methylated oligo, TR-FRET. inhibition, % at 4.4 µM. 370,000 tested, 0.75% active. AID 687016; in the data active = inhibition above about 21%;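 also: UHRF1 SRA domain binding a hemimethylated CpG hairpin DNA probe; 0% = median of test compound wells and 100% = reference inhibitor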
* hit, by the source's call. A selection: hits, their analogues and other compounds. The true share with any hit is near 3.3%.

SMILES	TDP2 inh	MBD2 DNA inh	PRMT1 inh	LEDGF integ inh	SIAE inh	UHRF1 binding
CC(=O)Nc1ccc(S(=O)(=O)NCCSCc2c(Cl)cccc2Cl)cc1	-10	4	4	-2	-15	2
CC(=O)Oc1cccc2c1C(=O)C1CC=CC(OC(C)=O)C1C2=O (stereo not given)	18	-9	56*	0	-6	-11
Cc1cc(C)cc(C(=O)OCCCN(C)C2CN(Cc3cn(Cc4ccccc4F)nn3)S(=O)(=O)C2)c1 (stereo not given)	1	11	2	-4	2	15
COC(=O)c1ccc(OC(=O)CS(=O)c2ccccc2[N+](=O)[O-])cc1 (stereo not given)	-3	-3	-2	0	1	62*
C[C@@H]1OCN(C)[C@H]2C[C@H]3c4[nH]c5cccc(-c6ccc7c(c6)OCO7)c5c4CCN3C[C@@H]12	-10	-4	0	-3	8	-2
COc1ccc(NC(=O)CSc2nc(C)cc(=O)[nH]2)cc1OC	1	3	-5	4	9	6
N#C/C(=C\c1ccccc1[N+](=O)[O-])C(=O)NCc1ccccc1	0	11	8	3	-1	25*
Cc1ccc(S(=O)(=O)Nc2ccccc2C=Nc2cccc(C)c2C)cc1	4	-3	-2	11	-3	-2
COC(=O)c1ccc2nc(C3CCCCC3)c(Cc3cccc(Cl)c3)n2c1	5	12	3	-2	3	23*
O=C(CSc1nnc(COc2ccc(Cl)cc2)n1Cc1ccco1)Nc1ccc(OCc2ccccc2)cc1	6	0	-1	-3	3	-1
NC(=S)N/N=C/c1cccc(O)c1O	5	1	10	11	9	-2
CCOc1ccc(-c2cc(CCCC(=O)NCc3ccc(C)cc3)no2)cc1	0	1	-2	2	1	29*
O=c1[nH]c(=O)c2[nH]c(=S)[nH]c2[nH]1	-3	0	80*	-1	5	-1
COc1ccccc1-n1c(=S)[nH]c2c(sc(=S)n2-c2ccccc2C)c1=O	5	-5	87*	-5	-2	-3
CCOC(=O)C1=C(COC(=O)/C=C/c2ccc(C)o2)NC(=O)NC1C (stereo not given)	-1	-3	23*	3	1	0
CCCCNC(=O)NCCN1CCOCC1	11	5	-1	-4	-5	35*
CC(Sc1ccccc1)C(=O)NNC(=O)c1ccncc1 (stereo not given)	3	-2	21*	-4	1	0
CC(=O)c1ccc(Sc2ccccc2N)c([N+](=O)[O-])c1	-7	-1	2	0	7	-2
COc1ccc(CN(C)CCCn2cnc3c(SC)ncnc32)cc1OC	9	3	2	-4	-2	29*
CCOc1ccc(CNC(=O)CCc2cn(C)c3ccccc23)cc1OC	1	3	5	-1	2	59*
COc1ccc(CN(CCN2CCOCC2)C(=O)c2cc(Cl)ccc2F)cc1OC	-5	5	-2	1	-5	0
Cc1ccc2c(c1)c1nnc(SCC(=O)N3CCN(c4ccc(F)cc4)CC3)nc1n2CC(=O)O	-5	-10	22*	10	1	7
O=S1(=O)c2ccc(Br)cc2OC2CCCC[C@@H]2N1Cc1ccccc1 (stereo not given in full)	7	-4	3	2	4	-1
COc1ccc(CCNCC(O)COc2ccc(Cl)cc2)cc1OC (stereo not given)	11	0	-3	-2	0	0
O=C(NCc1ccccc1)c1cccc(OCC(=O)N2CCN(C(=O)c3ccco3)CC2)c1	8	8	2	3	3	21*
SMILES	TDP2 inh	MBD2 DNA inh	PRMT1 inh	LEDGF integ inh	SIAE inh	UHRF1 binding
Cc1ccc(NC2=C([N+](=O)[O-])CS(=O)(=O)C2)cc1	0	-1	3	1	1	-1
Cc1ccc(-c2nc3ccccc3nc2NN)cc1	-11	3	22*	-6	-2	0
Cc1ccc(S(=O)(=O)Nc2nc(C)c(NC(=O)OCCCl)s2)cc1	-14	-7	3	4	0	0
CC(C)(C)N(NC(=O)Nc1ccccc1)C(=O)c1ccccc1	-21	-7	-4	6	-3	-1
CCN(CC)S(=O)(=O)c1ccc2c(c1)nc(SCn1nnc3ccccc3c1=O)n2CC	-10	1	22*	1	2	6
CN1CCN(C(=O)Cn2ncc3c([nH]c4ccccc43)c2=O)CC1	10	4	-2	4	-4	23*
CC(CO)NS(=O)(=O)c1cc(Cl)ccc1F (stereo not given)	5	12	0	-4	-5	26*
C[C@@H]1CN([C@@H](C)CO)C(=O)c2cccc(NC(=O)Nc3cccc4ccccc34)c2O[C@H]1CN(C)S(=O)(=O)c1ccc2c(c1)OCCO2	0	5	-1	2	-5	-3
O=S(=O)(c1ccc2nc(N3CCN(c4ccccc4F)CC3)ccc2c1)N1CCCCC1	17	7	-2	2	-3	18
COc1ccc(S(=O)(=O)N2N=C(c3ccc(NS(C)(=O)=O)cc3)CC2c2ccco2)cc1 (stereo not given)	-6	-2	7	2	-6	-2
CCOC(=O)c1[nH]c(C)c(C(=O)OCC(=O)NCc2ccc(OC)cc2)c1C	-7	1	0	-1	-3	9
CCOC(=O)CSc1nnc(-c2ccc(S(=O)(=O)N3CCOCC3)cc2)n1-c1ccccc1	14	-5	1	-2	2	-1
O=S1(=O)c2ccc(Br)cc2OC[C@H](Cc2ccccc2)N1Cc1cn(Cc2ccc(Br)cc2)nn1	-10	0	2	-2	-6	-4
Nc1nc2c(ncn2[C@@H]2O[C@H](C(=O)NCC(F)(F)F)[C@@H](O)[C@H]2O)c(=O)[nH]1	-7	0	3	2	4	3
N#CC12COC3(CCCCC3C1(C#N)C#N)OC2=N (stereo not given)	5	5	35*	9	10	5
CCn1c(SCC(=O)N/N=C/c2cccc(Oc3ccccc3)c2)nnc1-c1ccccc1	0	-3	3	0	2	-2
Cc1ccc(CNC(=O)c2ccc(-n3cccc3)cc2)cc1	-11	11	15	11	-5	35*
CC1CCc2c(sc(Nc3nc4c(F)cccc4s3)c2C(N)=O)C1 (stereo not given)	3	0	23*	-3	6	-3
O=C(COC(=O)c1ccccc1C(=O)N1CCN(c2ccccc2)CC1)Nc1ccccc1	-23	-1	22*	4	5	-3
CSc1c(N(C)C)c(=O)c1=S	-1	3	7	-2	2	3
